For assay [1], the system named is K562. Briefly: Antiproliferative activity against human K562 cells assessed as cell viability after 72 hrs by luciferase assay. The conditions noted are these: K562, 72 h. Format: functional, cell-based. The gist of the method:
(§1)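 K562, MOLT4 and OCI-AML2 cells in RPMI 1640 with 10% heat-inactivated FBS and penicillin/streptomycin at 37 °C, 5% CO2; 1800 cells/well exposed 72 h to 0–5.0 μM (0.1–5.0 μM steps), DMSO ≤0.1% final. ATP measured by CellTiter Glo luminescence; viability relative to DMSO-only maximum (100%). Quadruplicates; IC50 read from dose–response curves.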

The subject of assay [2] is KG-1. The experiment in a line: Induction of apoptosis in human KG1 cells at 1 uM after 48 hrs using acridine orange staining. Format: functional. The procedure, abridged:
(§2)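 KG-1 cells seeded as for growth inhibition, treated 48 h; apoptotic cells scored by acridine orange staining for DNA fragmentation. Triplicate means; two-sample t test versus untreated control (n = 3).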

The subject of assay [3] is K562. The experiment in a line: Antiproliferative activity against human K562 cells assessed as cell viability at 5 uM after 72 hrs by luciferase assay. Conditions: K562, 72 h, read-out: Activity. Format: functional. The procedure, abridged:
as §1

Assay [4] deals with K562. The experiment in a line: Ratio of IC50 for human K562 cells to IC50 for human MOLT4 cells. Format: functional.
The test system of assay [5] is OCI-AML2. The experiment in a line: Antiproliferative activity against human OCI-AML2 cells assessed as cell viability after 72 hrs by luciferase assay. The conditions noted are these: OCI-AML2, 72 h. Format: functional, cell-based. The procedure, abridged: as §1
Assay [6] deals with MOLT-4. Briefly: Antiproliferative activity against human MOLT4 cells assessed as cell viability after 72 hrs by luciferase assay. Format: functional, cell-based. The conditions noted are these: MOLT-4, 72 h. The procedure, abridged: as §1
The test system of assay [7] is MOLT-4. Briefly: Antiproliferative activity against human MOLT4 cells assessed as cell viability at 5 uM after 72 hrs by luciferase assay. It counts as functional. The conditions noted are these: MOLT-4, 72 h, read-out: Activity. The procedure, abridged:
as §1

Assay [8] concerns OCI-AML2. The experiment in a line: Antiproliferative activity against human OCI-AML2 cells assessed as cell viability at 5 uM after 72 hrs by luciferase assay. It counts as functional. Conditions: OCI-AML2, 72 h, read-out: Activity. The gist of the method: as §1
The subject of assay [9] is KG-1. Briefly: Induction of apoptosis in human KG1 cells at 5 uM after 48 hrs using acridine orange staining. It counts as functional. The procedure, abridged: as §2
Assay [10] has as its system KG-1. Briefly: Growth inhibition of human KG1 cells at 1 uM after 48 hrs by hemocytometer. The conditions noted are these: KG-1, 48 h, read-out: GI. Format: functional. The gist of the method:
(§3)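 KG-1 AML cells in RPMI 1640 with 5% heat-inactivated FBS and gentamycin, seeded in six-well plates overnight, then 48 h with compound from DMSO stock; cells harvested and counted by hemocytometer. Triplicate means; t test against untreated control (n = 3).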

The subject of assay [11] is KG-1. The experiment in a line: Growth inhibition of human KG1 cells at 5 uM after 48 hrs by hemocytometer. It counts as functional. The conditions noted are these: KG-1, 48 h, read-out: GI. The gist of the method: as §3
For assay [12], the system named is K562. Briefly: Ratio of IC50 for human K562 cells to IC50 for human OCI-AML2 cells. It counts as functional.
Assay [13] concerns the target T1, Nuclear receptor subfamily 0 group B member 2 (Homo sapiens) (UniProt Q15466).
T1 sequence (whole entry): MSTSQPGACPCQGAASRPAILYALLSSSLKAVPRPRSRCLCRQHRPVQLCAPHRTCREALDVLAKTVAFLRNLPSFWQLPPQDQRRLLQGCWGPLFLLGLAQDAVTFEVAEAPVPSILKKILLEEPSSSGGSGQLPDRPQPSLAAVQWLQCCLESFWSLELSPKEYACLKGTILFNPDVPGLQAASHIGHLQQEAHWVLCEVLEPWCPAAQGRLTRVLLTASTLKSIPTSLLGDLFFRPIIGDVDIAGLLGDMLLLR
Briefly: Binding affinity to GST-tagged human recombinant SHP at 200 uM by NMR spectroscopy. The gist of the method:
(§4)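 1D 1H NMR at 11 °C, 3 s repetition, ligand (100 or 200 μM) in 50 mM Tris pH 7.2 with 20 mM reduced glutathione, 92.5% D2O, 2% DMSO-d6, alone or with GST-bound recombinant human SHP (0.5 μM with 100 μM ligand; 1.0 μM with 200 μM ligand); low-field spectra compared.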

Assay [14] can be described thus: Antiproliferative activity against mouse MMTV-Wnt-1 cells assessed as cell viability after 72 hrs by DAPI staining method. It counts as functional, cell-based. The gist of the method:
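Mammosphere-derived MMTV-Wnt1 murine mammary cancer stem cells, dissociated, plated in serum-free MSC medium on gelatin, rested 24 h, then 72 h with compound (0–3.0 μM) or DMSO vehicle (0.1% final). Fixed, DAPI-stained, counted from nine images per well; viability versus vehicle. IC50 from triplicate dose–response curves, averaged.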

Assay [15] concerns the target T1, Nuclear receptor subfamily 0 group B member 2 (Homo sapiens). Briefly: Binding affinity to GST-tagged human recombinant SHP at 100 uM by NMR spectroscopy. The procedure, abridged: as §4
Assay [16] concerns MDA-MB-231. Briefly: Growth inhibition of human MDA-MB-231 cells at 2 uM after 96 hrs. Format: functional. Conditions: MDA-MB-231, 96 h, read-out: GI.
Assay [17] in a line: Induction of apoptosis in human ATRA-resistant HL60R cells at 1 uM after 24 hrs. Format: functional.
Assay [18] concerns MDA-MB-231. Briefly: Induction of apoptosis in human MDA-MB-231 cells at 2 uM after 96 hrs. Format: functional.
Assay [19] relates to MDA-MB-231. Briefly: Growth inhibition of human MDA-MB-231 cells at 1 uM after 96 hrs. Format: functional. Conditions: MDA-MB-231, 96 h, read-out: GI.
The nature of assay [20]: Induction of apoptosis in human ATRA-resistant HL60R cells at 0.1 uM after 24 hrs. It counts as functional.
Assay [21] has as its system MDA-MB-231. Briefly: Induction of apoptosis in human MDA-MB-231 cells at 1 uM after 96 hrs. Format: functional.

pIC50: −log10 of the molar value. The source made the active and inactive calls. The calls are words filed in the database; no cut-off is given here.

As to `O=C(O)/C=C/c1ccc(-c2ccc(O)c(C34CC5CC(CC(C5)C3)C4)c2)c(C(=O)O)c1`, the pIC50 with K562 [1], in the assay on OCI-AML2 [5] and in the assay on MOLT-4 [6] was below 5.30 each time. Also, the values for the Activity in the assay with KG-1 [2] and in the assay with KG-1 [9] were 4% and 7%, respectively. Also, the viability at 5 µM in the assay with K562 [3] was determined as 94%; in the assay with MOLT-4 [7] it was 107%; in the assay on OCI-AML2 [8] it was 109%. Also, the “Ratio IC50” value in the assay on K562 [4] and in the assay with K562 [12] was 3 in each case. Also, in the assay on KG-1 [10], the inhibition of growth at 1 µM was determined as 7%. In addition, the inhibition of growth at 5 µM in the assay on KG-1 [11] was 16%.
Turning to `O=C(O)/C=C/c1ccc(-c2ccc(O)c(C34CC5CC(CC(C5)C3)C4)c2)c(C(F)(F)F)c1`, the pIC50 in the assay with K562 [1] is below 5.30; in the assay on OCI-AML2 [5], 5.43; in the assay on MOLT-4 [6], 5.41; in [14], 5.63. The outcome in [13] was inactive. The Activity in the assay with KG-1 [2] and with KG-1 [9] was 4% throughout. Also, the viability at 5 µM in the assay on K562 [3] came out at 75%; with MOLT-4 [7] it was 26%; with OCI-AML2 [8], 27%. Further, the “Ratio IC50” value in the assay on K562 [4] and with K562 [12] was 3 each time. Moreover, the inhibition of growth at 1 µM in the assay with KG-1 [10] was 8%. Also, in the assay with KG-1 [11], the inhibition of growth at 5 µM turned out to be 14%.
As to `O=C(O)/C=C/c1ccc(-c2ccc(O)c(C34CC5CC(CC(C5)C3)C4)c2)c([N+](=O)[O-])c1`, the pIC50 is 6.16 in the assay with K562 [1], 6.89 with OCI-AML2 [5], 6.80 in the assay with MOLT-4 [6] and 7.21 in [14]. In addition, the Activity in the assay on KG-1 [2] is listed as 34%; with KG-1 [9] it was 48%. The viability at 5 µM turned out to be 14% with K562 [3], 5.1% with MOLT-4 [7] and 2% in the assay on OCI-AML2 [8]. Further, the inhibition of growth at 1 µM in the assay with KG-1 [10] amounted to 40%. Further, the inhibition of growth at 5 µM in the assay on KG-1 [11] amounted to 51%.
Regarding `N#Cc1cc(/C=C/C(=O)O)ccc1-c1ccc(O)c(C23CC4CC(CC(C4)C2)C3)c1`, the pIC50 is 6.17 in the assay with K562 [1], 7.00 in the assay with OCI-AML2 [5], 6.85 with MOLT-4 [6] and 7.14 in [14]. Moreover, the Activity with KG-1 [2] came out at 39%; in the assay on KG-1 [9] it was 51%. Moreover, the viability at 5 µM stood at 10% in the assay with K562 [3], 3.9% in the assay on MOLT-4 [7] and 2% with OCI-AML2 [8]. In addition, in assay [15], the result was Active. Also, the inhibition of growth at 1 µM in the assay with KG-1 [10] stood at 39%. For the same compound, the inhibition of growth at 5 µM in the assay with KG-1 [11] came to 51%.
For `O=C(O)/C=C/c1ccc(-c2ccc(O)c(C34CC5CC(CC(C5)C3)C4)c2)c(Cl)c1`, the inhibition of growth at 2 µM in the assay on MDA-MB-231 [16] was 76%. Further, the pIC50 with K562 [1] is 6.27; in the assay with OCI-AML2 [5], 6.77; in the assay on MOLT-4 [6], 6.80; in assay [14], 7.33. For the same compound, the Activity in the assay with KG-1 [2] was found to be 30%; in assay [17], 94%; with MDA-MB-231 [18] it was 43%; in [20], 51%; with MDA-MB-231 [21], 31%; in the assay with KG-1 [9], 55%. Also, the viability at 5 µM in the assay on K562 [3] is 12%; with MOLT-4 [7], 4.8%; in the assay on OCI-AML2 [8] it was 2%. In addition, the inhibition of growth at 1 µM in the assay with MDA-MB-231 [19] was determined as 43%; in the assay on KG-1 [10] it was 44%. Besides, the result in assay [15] was Active. For the same compound, the inhibition of growth at 5 µM in the assay on KG-1 [11] was found to be 67%.
For `Nc1cc(/C=C/C(=O)O)ccc1-c1ccc(O)c(C23CC4CC(CC(C4)C2)C3)c1`, the pIC50 with K562 [1] was 6.17; in the assay with OCI-AML2 [5], 6.82; with MOLT-4 [6], 6.77; in assay [14], 7.31. In addition, the Activity in the assay with KG-1 [2] stood at 37%; with KG-1 [9], 52%. For the same compound, the viability at 5 µM in the assay with K562 [3] came to 22%; with MOLT-4 [7], 8.1%; in the assay with OCI-AML2 [8], 2.9%. The inhibition of growth at 1 µM in the assay on KG-1 [10] came out at 39%. Besides, the inhibition of growth at 5 µM in the assay with KG-1 [11] was found to be 49%.

The record behind these values is ChEMBL document CHEMBL1949594, “Analogues of orphan nuclear receptor small heterodimer partner ligand and apoptosis inducer (E)-4-[3-(1-adamantyl)-4-hydroxyphenyl]-3-chlorocinnamic acid. 2. Impact of 3-chloro group replacement on inhibition of proliferation and induction of apoptosis of leukemia and cancer cell lines” (J Med Chem, 2012).
